Data from ChEMBL document CHEMBL4699498 (J Med Chem, 2020).
Activity calls are given as the source filed them. The calls are words filed in the database; no cut-off is given here.

Tests used:
[1] = test system: SW-620; experiment: Potentiation of TMZ induced antitumor activity against SW-620 cells xenografted in Balb/c mouse assessed as tumor growth suppression at 10 mg/kg, po qd administered for 5 days; assay type: functional, organism-based; details: time 5.0 day
How it was run: (§1)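 Male BALB/c nude mice carried SW620 xenografts (6×10^6 cells s.c.), randomized at ~150 mm³ (6 per group). TMZ 50 mg/kg was given orally once daily on days 0-4, 45 min after the partner drug. Partners were 5 or 10 mg/kg intraperitoneally or 10 mg/kg by oral gavage, daily for 5 days. Vehicle was 5% DMSO/20% PEG400/10% Cremophor EL/65% saline. Tumor volume and body weight were recorded 2-3 times weekly.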

[2] = Acute toxicity in Balb/c mouse xenografted with Capan1 cells assessed as mean weight loss at 50 mg/kg, ip qd administered for 5 days in presence of cisplatin measured on day 10 relative to control; assay type: organism-based; details: in vivo, 240 h, time 10 day
How it was run: (§2)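 Male BALB/c nude mice carried Capan-1 xenografts (5×10^6 cells s.c.), randomized at ~150 mm³ (6 per group). Treatment was 25 or 50 mg/kg intraperitoneally or 100 mg/kg by oral gavage, once daily on days 0-4. Cisplatin 6 mg/kg in saline was given intraperitoneally on day 2, 45 min after the partner drug. Tumor volume and body weight were measured 2-3 times weekly.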

[3] = target: T1, Protein cereblon/Poly [ADP-ribose] polymerase 1 (Homo sapiens, UniProt P09874+Q96SW2); experiment: Protac activity at CRBN/PARP1 in human CAPAN-1 cells assessed as induction of PARP1 degradation at 100 nM measured after 6 hrs by Western blot analysis; assay type: cell-based
T1 sequence (P09874 2-1014 limits assumed): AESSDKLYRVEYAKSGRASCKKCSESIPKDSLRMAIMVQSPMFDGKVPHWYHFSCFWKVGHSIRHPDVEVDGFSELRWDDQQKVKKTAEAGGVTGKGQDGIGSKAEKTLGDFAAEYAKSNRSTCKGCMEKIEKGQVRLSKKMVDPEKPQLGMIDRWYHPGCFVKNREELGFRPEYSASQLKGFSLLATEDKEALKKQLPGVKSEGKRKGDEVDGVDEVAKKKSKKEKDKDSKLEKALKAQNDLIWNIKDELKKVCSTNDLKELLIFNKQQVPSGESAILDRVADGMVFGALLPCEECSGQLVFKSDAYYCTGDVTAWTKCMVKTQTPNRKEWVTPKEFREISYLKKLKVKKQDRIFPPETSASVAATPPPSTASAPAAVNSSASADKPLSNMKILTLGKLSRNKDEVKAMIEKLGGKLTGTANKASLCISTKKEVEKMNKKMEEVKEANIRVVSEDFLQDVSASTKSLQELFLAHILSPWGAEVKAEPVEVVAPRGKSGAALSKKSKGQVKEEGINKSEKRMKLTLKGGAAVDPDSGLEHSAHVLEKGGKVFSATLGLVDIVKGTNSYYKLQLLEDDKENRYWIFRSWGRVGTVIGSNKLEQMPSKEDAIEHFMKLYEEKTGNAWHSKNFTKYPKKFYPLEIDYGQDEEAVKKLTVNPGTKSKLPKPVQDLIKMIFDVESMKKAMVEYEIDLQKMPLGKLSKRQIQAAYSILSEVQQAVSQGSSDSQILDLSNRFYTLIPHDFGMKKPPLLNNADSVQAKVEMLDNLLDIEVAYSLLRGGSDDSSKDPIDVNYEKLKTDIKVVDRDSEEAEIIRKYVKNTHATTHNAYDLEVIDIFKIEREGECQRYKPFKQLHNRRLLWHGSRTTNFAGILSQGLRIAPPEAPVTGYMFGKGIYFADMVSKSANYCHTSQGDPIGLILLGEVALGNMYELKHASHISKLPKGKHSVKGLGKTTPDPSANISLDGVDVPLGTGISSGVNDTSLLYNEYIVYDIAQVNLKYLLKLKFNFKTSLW
T1 sequence (Q96SW2 whole entry partner): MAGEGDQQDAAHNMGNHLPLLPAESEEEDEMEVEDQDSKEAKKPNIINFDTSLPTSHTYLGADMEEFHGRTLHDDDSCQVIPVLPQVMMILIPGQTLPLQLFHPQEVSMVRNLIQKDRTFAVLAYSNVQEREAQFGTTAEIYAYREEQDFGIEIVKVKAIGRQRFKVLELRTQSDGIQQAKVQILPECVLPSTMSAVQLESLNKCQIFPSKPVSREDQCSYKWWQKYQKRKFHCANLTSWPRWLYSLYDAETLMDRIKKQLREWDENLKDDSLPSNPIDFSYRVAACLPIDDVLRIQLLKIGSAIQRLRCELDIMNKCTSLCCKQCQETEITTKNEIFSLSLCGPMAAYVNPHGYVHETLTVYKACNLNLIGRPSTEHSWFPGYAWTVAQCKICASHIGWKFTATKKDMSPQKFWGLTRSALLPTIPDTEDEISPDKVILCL
How it was run: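 Capan-1 cells were treated with 100 nM over a time course. PARP1 was measured by western blot and normalized to β-tubulin.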

[4] = test system: NCM460; experiment: Cytotoxicity against human NCM460 cells assessed as reduction in cell viability incubated for 120 hrs by CCK-8 assay; assay type: cell-based; details: ncm460, 120 h
[5] = Acute toxicity in Balb/c mouse xenografted with CAPAN-1 cells assessed as mean weight loss at 25 mg/kg, ip qd administered for 5 days in presence of cisplatin measured on day 10 relative to control; assay type: organism-based; details: in vivo, 120 h, time 5 day; how it was run: as §2
[6] = Cytotoxicity against […] H9c2 cells assessed as reduction in cell viability incubated for 120 hrs by CCK-8 assay; assay type: cell-based; details: h9c2, 120 h
[7] = Acute toxicity in Balb/c mouse assessed as lethality at 25 to 50 mg/kg, ip administered 5 times a week for 3 weeks; assay type: organism-based; details: in vivo, 504 h
How it was run: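 Male BALB/c nude mice (5–6 weeks) received 5×10^6 Capan-1 cells s.c. in the right armpit. At a mean tumour volume of about 150 mm³, mice were randomised by tumour volume and body weight, 6 per group. Dosing was i.p. in 5% DMSO/20% PEG400/10% Cremophor EL/65% saline, once daily five times per week for 3 weeks. Body weight was measured 2–3 times weekly.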

[8] = target: T1, Protein cereblon/Poly [ADP-ribose] polymerase 1; experiment: Protac activity at CRBN/PARP1 in human MDA-MB-436 cells assessed as induction of PARP1 degradation at 10 nM incubated for 24 hrs by Western blot analysis relative to control; assay type: cell-based
How it was run: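 MDA-MB-436 cells (RPMI-1640, 10% FBS) seeded 24 h, then exposed to compound at 1, 10, 100 and 1000 nM for 24 h. Lysates in RIPA with protease inhibitors, 20-30 µg protein by SDS-PAGE, PARP1 immunoblot with β-tubulin loading control; PARP1/β-tubulin ratio normalized to DMSO control set at 100.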

[9] = Cmax in ICR mouse at 25 mg/kg, ip by LC-tandem mass spectrometry analysis; assay type: ADME, organism-based; parameters: route intraperitoneal, dose 25 mg/kg; details: in vivo
How it was run: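 Female ICR mice (20-23 g, 6-7 weeks old, n = 3) received a single 25 mg/kg intraperitoneal dose formulated in 5% DMSO/15% Solutol HS15/80% D5W. Plasma was sampled at 0.5, 1, 2, 4, 6, 8 and 24 h and protein-precipitated with methanol. Compound was quantified by LC-MS/MS against a standard curve.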

[10] = target: T1, Protein cereblon/Poly [ADP-ribose] polymerase 1; experiment: Protac activity at CRBN/PARP1 in human MDA-MB-231 cells assessed as induction of PARP1 degradation at 30 nM incubated for 1 to 24 hrs by Western blot analysis; assay type: cell-based; details: time hrs 1-24
[11] = test system: MDA-MB-436; experiment: Induction of DNA damage in human MDA-MB-436 cells assessed as increase in gammaH2AX foci formation incubated for 24 hrs by Western blot analysis; assay type: functional, cell-based; details: dose microM 0.1-10, time 24.0 hrs
How it was run: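 MDA-MB-436 (BRCA1-/-) or Capan-1 (BRCA2-/-) cells were treated 24 h at the indicated concentrations. Lysis was in RIPA buffer with protease inhibitors, and 20-30 μg protein was run on SDS-PAGE. Blots were probed for γH2AX, with β-tubulin as the loading control, and detected by ECL.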

[12] = target: T1, Protein cereblon/Poly [ADP-ribose] polymerase 1; experiment: Protac activity at CRBN/PARP1 in human SW620 cells assessed as reduction in PARP1 protein level at 0.01 to 10 uM incubated for 12 hrs by western blot analysis; assay type: cell-based; details: SW-620, dose microM 0.01-10, time 12.0 hrs
How it was run: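 MDA-MB-436 or SW620 cells dosed at 1, 10, 100, 1000 nM and 10 µM for 12 h; PARP1 assessed by western blot of RIPA lysates (20-30 µg protein), β-tubulin as loading control.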

[13] = target: T1, Protein cereblon/Poly [ADP-ribose] polymerase 1; experiment: Protac activity at CRBN/PARP1 in human MDA-MB-436 cells assessed as PARP1 protein degradation at 1 to 10 nM incubated for 24 hrs by western blot analysis; assay type: cell-based; details: dose nM 1-10, time 24.0 hrs
[14] = Tmax in ICR mouse at 25 mg/kg, ip by LC-tandem mass spectrometry analysis; assay type: ADME, organism-based; details: in vivo
How it was run: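 Female ICR mice (20-23 g, 6-7 weeks, n = 3) given a single 25 mg/kg ip dose in 5% DMSO/15% Solutol HS15/80% D5W; plasma at 0.5, 1, 2, 4, 6, 8 and 24 h, protein precipitated with methanol, drug quantified by LC-MS/MS against a standard curve.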

[15] = Acute toxicity in Balb/c mouse xenografted with SW-620 cells assessed as mean weight loss at 10 mg/kg, ip qd administered for 5 days in presence of TMZ measured on day 9 relative to control; assay type: organism-based; details: in vivo, 216 h, time 9 day; how it was run: as §1
[16] = target: T1, Protein cereblon/Poly [ADP-ribose] polymerase 1; experiment: Protac activity at CRBN/PARP1 in human CAPAN-1 cells assessed as induction of PARP1 degradation at 100 nM incubated for 24 hrs by Western blot analysis relative to control; assay type: cell-based
How it was run: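 Capan-1 cells were treated 24 h (1-1000 nM, or a wider dose range for DC50). Lysis was in RIPA buffer with protease inhibitors, and 20-30 μg protein was blotted. PARP1 was normalized to β-tubulin and to DMSO control, quantified by densitometry. DC50 came from two independent experiments.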

[17] = target: T1, Protein cereblon/Poly [ADP-ribose] polymerase 1; experiment: Protac activity at CRBN/PARP1 in human MDA-MB-436 cells assessed as induction of PARP1 degradation at 1 to 1000 nM incubated for 24 hrs by Western blot analysis; assay type: cell-based; details: dose nM 1-1000, time 24.0 hrs
How it was run: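 PARP1 immunoblot of MDA-MB-436 lysates after 24 h exposure at 1, 10, 100 and 1000 nM; RIPA lysis, 20-30 µg protein per lane, β-tubulin as loading control, band density normalized to DMSO control.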

O=C(CCCCCCCCCCC(=O)N1CCN(C(=O)c2cc(Cc3n[nH]c(=O)c4ccccc34)ccc2F)CC1)NCCNc1cccc2c1C(=O)N(C1CCC(=O)NC1=O)C2=O (configuration not stated)
Activity [1]: Active | Activity [2]: 12% | Activity [3]: Active | Activity [4]: Non-Toxic | Activity [5]: 9% | Activity [6]: Non-Toxic | Activity [7]: Non-Toxic | Activity [8]: > 99% | Cmax [9]: 1840 ng/mL | Activity [10]: Active | Activity [11]: Dose-dependent effect | Activity [12]: Active | Activity [13]: Active | Tmax [14]: 15 min | Activity [15]: 15% | Activity [16]: 100% | Activity [17]: Active
